Screens from PubChem BioAssay.
NF-kB expr up – activators of NF-kB expression in neurons, primary screen, cell-based, HTS. fold change at 12.5 µM. actives 1.6% (n = 190,000). human neuronal cells, NF-kB reporter expression; stronger effect = higher value; in the data active = fold change above about 3.3
APP 5'UTR act – activators of APP 5'UTR luciferase reporter, primary screen, SH-SY5Y cells. SH-SY5Y APP 5'UTR luciferase reporter, luminescence; zero percent = DMSO vehicle wells. activation, % at 2 µM. actives 1% (n = 190,000). AID 1276, 2008;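 active = activation above a set limit, based on mean plus 3 SD of controls, cut at about 140% in these data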
FLuc inhib CS – firefly luciferase enzyme inhibitors, primary screen, artefact control for luciferase-based inhibitor screens, biochemical, luminescence, ATPLite. actives 1.5% (n = 200,000). inhibition, % at 10 µM. 10 min. AID 1006, 2008. Luciferin 4-monooxygenase (Photinus pyralis), P08659;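 active = inhibition above about 50% when tested at 10 µM, limit read from the data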
Target sequence (P08659 whole entry, looked up): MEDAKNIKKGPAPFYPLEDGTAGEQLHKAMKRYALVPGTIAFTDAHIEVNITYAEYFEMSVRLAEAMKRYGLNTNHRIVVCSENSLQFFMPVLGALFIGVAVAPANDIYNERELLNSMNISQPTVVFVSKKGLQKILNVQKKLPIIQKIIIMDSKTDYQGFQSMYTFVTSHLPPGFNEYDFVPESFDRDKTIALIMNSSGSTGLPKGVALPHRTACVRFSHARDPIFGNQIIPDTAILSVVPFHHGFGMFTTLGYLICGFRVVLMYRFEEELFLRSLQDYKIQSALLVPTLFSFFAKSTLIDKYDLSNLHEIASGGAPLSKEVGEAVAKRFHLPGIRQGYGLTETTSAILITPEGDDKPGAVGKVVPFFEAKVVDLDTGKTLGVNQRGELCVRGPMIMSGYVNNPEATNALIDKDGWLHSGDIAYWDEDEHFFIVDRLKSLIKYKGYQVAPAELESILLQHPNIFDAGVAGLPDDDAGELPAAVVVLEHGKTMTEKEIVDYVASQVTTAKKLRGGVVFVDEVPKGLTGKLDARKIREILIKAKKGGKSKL
SDO1 yeast rescue – growth rescue of sdo1-depleted yeast, primary screen, S. cerevisiae, bone marrow failure model. S. cerevisiae sdo1-depleted JHY4D growth rescue, OD600 30 h; stronger effect = higher value; pdr5 snq2 efflux-pump mutant strain. z-score at 10 µM. actives 0.21% (n = 140,000);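 active = z-score above 3 at both the 24 hr and the 30 hr optical density reads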;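 note: z-score against mean and SD of all compound wells on the same plate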
FLuc stim CS – FLuc activators, initial screening, artefact control for FLuc-dependent activation tests, biochemical, ATPlite luminescence; Luciferin 4-monooxygenase (Photinus pyralis), P08659; ATPlite luciferase biochemical, 10 min; 0 = ATP-free wells, 1 = DMSO control; activation factor at 10 µM; 200,000 tested, under 10 active; AID 1027, 2008;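 active = luciferase activation factor, scaled between plate controls, of at least 2 with compound at 10 µM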
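System: Luciferase/luciferin detection reagent, cell-free biochemical luciferase assay | Medium: PBS buffer for ATP | Dosing: Test compounds dosed from 2 mM stocks in 100% DMSO | Timing: 10 min at ambient temperature | Signal: Luminescence measurement of luciferase light output | Evaluation: Luciferase activation, seen as luminescence increase over controls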
STAT1 activator – STAT1 signaling activators, primary screen, cell-based, HTS, luciferase reporter; NIH 3T3 STAT1-luciferase reporter, IFN-gamma, luminescence; 100% = IFN-gamma alone, no compound; activation (% of control), % at 5.5 µM; actives 2.6% (n = 200,000); AID 932, 2007;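 active = activation above the screen-wide mean activation plus 3 SD, cut at about 130% in these data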;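 note: raw ratio to IFN-gamma control signal so 100% means no change and 0% no light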
Starred values were filed as active, the others as inactive; . = no result given. Compounds with a hit are over-represented: about 4.3% of the library has one in this group of screens.

SMILES | NF-kB expr up | APP 5'UTR act | FLuc inhib CS | SDO1 yeast rescue | FLuc stim CS | STAT1 activator
COC(=O)c1cn(NC(=O)c2cc([N+](=O)[O-])ccc2F)c(=O)c2ccccc12 | 0.85 | -23 | -2 | . | 1 | 139*
CCN(Cc1ccccc1)C(=O)COC(=O)c1cc(Cl)nc(Cl)c1 | 1.2 | -1 | -7 | . | 1.1 | 97
NC(=O)Cc1nc(-c2ccc(Br)cc2)cs1 | 1.3 | 12 | 2 | 0.92 | 1 | 103
O=C(NCCC1=CCCCC1)c1cnc2n(c1=O)CCS2 | 1.5 | 45 | -2 | 0.05 | 1 | 133*
COc1cccc(C(=O)Nc2cccc(SC)c2)c1 | 2.7 | 83 | 33 | 0.71 | 0.7 | 129*
O=C(NCCCN1CCOCC1)c1cc(-c2ccc(O)cc2)on1 | 1.9 | 18 | -2 | -0.45 | 1 | 98
Cc1ccc(CNC(=O)CSc2nc3[nH]ncc3c(=O)[nH]2)cc1 | 1.3 | -1 | -4 | 1.6 | 1 | 104
COc1ccc(N2CCN(CC(O)COc3ccc4c(c3)CCC4)CC2)cc1 (stereo unspecified) | 0.97 | -13 | -7 | -0.43 | 1.1 | 103
Cn1c(=O)c2c(nc(CN3CCN(CCO)CC3)n2Cc2cccc3ccccc23)n(C)c1=O | 4.3* | -9 | -3 | 0.22 | 1 | 105
Cc1onc(-c2ccccc2)c1C(=O)Nc1nc2c(s1)CCCC2 | 0.57 | . | -5 | -1.4 | 1.1 | 111
Cn1c2c(c(O)c(-c3ccccc3)c1=O)C(=O)CC(C)(C)C2 | 1.2 | -7 | -5 | -0.12 | 1.1 | 104
CC(C)c1nnc(NC(=O)CCCC(=O)O)s1 | 0.94 | 4 | -2 | 0.37 | 1 | 90
Cc1c(C(=O)N(C)C)sc2nc(-c3ccccn3)[nH]c(=O)c12 | 1.4 | 2 | 8 | -0.12 | 0.9 | 110
CN(C)c1ccc(C(=O)Nc2nc3c(s2)CCCC3)cc1 | 1.3 | 131 | 58* | -2.4 | 0.4 | 119
O=C(CCC1CCCC1)Nc1ccc(OCC(=O)N2CCOCC2)cc1 | 1.3 | 36 | 73* | -0.51 | 0.3 | 104
Oc1c(C=Nc2ccccc2)sc2ccccc12 | 4.6* | 77 | 95* | . | 0.1 | 118
COc1ccc2nc(NNC(=O)c3cc(=O)c4ccccc4o3)sc2c1 | 0.87 | 34 | 69* | . | 0.3 | 112
Cc1nnc(N/N=C/c2cccc(OCc3ccc(Cl)c(Cl)c3)c2)n1N | 0.99 | 36 | -4 | -1.2 | 1 | 140*
Cc1ccc(/C=C/c2nc3ccccc3s2)s1 | 2.5 | 99 | 91* | -1.2 | 0.1 | 60
CCOC(=O)C(=O)/C(C#N)=C/Nc1ccccc1 | 1.2 | 24 | -6 | -0.27 | 1.1 | 94
CC(CC(=O)Nc1nc2ccccc2[nH]1)c1ccccc1 (stereo unspecified) | 2.5 | 123 | 25 | -1.2 | 0.8 | 145*
Fc1ccccc1NC(=S)N1CCCCC1 | 0.99 | 5 | 0 | 0.49 | 1 | 105
Nc1nnc(-c2ccc(F)cc2)s1 | 1.2 | 7 | 1 | -0.15 | 1 | 103
CC1CCc2c(sc(NC(=O)COC(=O)c3ccc(O)cc3)c2C#N)C1 (stereo unspecified) | 1.3 | -2 | -6 | . | 1.1 | 107
CC(=O)N1CCC(=NNc2ccnc3cc(Cl)ccc23)CC1 | 1 | -2 | -4 | . | 1 | 104
SMILES | NF-kB expr up | APP 5'UTR act | FLuc inhib CS | SDO1 yeast rescue | FLuc stim CS | STAT1 activator
COc1cccc(C(=O)/C=C/Nc2ccc(S(=O)(=O)Nc3ncccn3)cc2)c1 | 0.95 | -15 | 2 | 0.28 | 1 | 139*
Cc1c(/C=C/C(=O)c2ccc(C(C)C)cc2)cnn1C | 1.9 | 44 | 58* | . | 0.4 | 114
CCOC(=O)Cc1c(C)nc2c(-c3ccc(Cl)cc3)cnn2c1C | 1.2 | -5 | -1 | . | 1 | 106
COc1ccc(C(=O)OCC(=O)NCCN2C(=O)CSC2=O)cc1 | 1.4 | 7 | -5 | . | 1 | 105
O=C(Cn1cnc2cc([N+](=O)[O-])ccc2c1=O)NC(c1ccccc1)c1ccccc1 | 1 | 10 | -9 | -0.85 | 1.1 | 100
Cc1cccc(NC(=O)c2onc3c2CCCC3)n1 | 2.5 | 158* | 92* | 0.42 | 0.1 | 119
CC(C)(C)NC(=O)C(c1c[nH]c2ccccc12)N(C(=O)Cn1nnc(-c2ccc(F)cc2)n1)c1cccc(O)c1 (stereo unspecified) | 1 | 7 | -2 | -0.73 | 1 | 110
O=C(NC1=NCCS1)Nc1ccccc1 | 2.5 | 53 | 42 | 0.2 | 0.6 | 135*
O=C(NCc1nc2ccccc2[nH]1)c1ccc([N+](=O)[O-])cc1 | 0.77 | -12 | -3 | . | 1 | 100
O=c1c2c(nc3c(-c4cccc(Br)c4)c[nH]n13)CCCC2 | 0.98 | 13 | -8 | 0.37 | 1.1 | 101
Cc1ccc(/C=C(\NC(=O)c2ccccc2)C(=O)N2CCCC2C(=O)O)cc1 (stereo unspecified) | 1.1 | -2 | -2 | . | 1 | 98
CC(C)c1ccc(OCC(=O)NC2=NCCS2)cc1 | 1.5 | 26 | 57* | . | 0.4 | 126
O=C(Nc1ccc(-c2nc3ccccc3[nH]2)cc1)C1CCCO1 (stereo unspecified) | 4.6* | 180* | 90* | -0.04 | 0.1 | 87
COC(c1ccccc1)c1nnc(CCC(=O)N(C)C(C2CC2)C2CC2)o1 (stereo unspecified) | 2.6 | 44 | -5 | . | 1 | 131*
Cc1ccc(NC(=O)N2CCCc3ccccc32)cc1 | 1.4 | 15 | 7 | . | 0.9 | 105
CCCCSc1nsc(NC(C)=O)n1 | 3.2 | 142* | 6 | 0.11 | 0.9 | 127
c1ccc(CSc2nnc(NC3=NCCCCC3)s2)cc1 | 2.9 | 72 | 4 | -1.9 | 1 | 140*
O=C(Nc1ccc(O)c(-c2nc3ccccc3s2)c1)c1cccs1 | 0.99 | 1 | -1 | -0.34 | 1 | 92
COC(=O)c1cc(C#N)c(N(C)Cc2ccccc2)nc1C | 1.6 | -11 | -1 | -1.8 | 1 | 109
c1nnc(-c2ccc3c(c2)OCO3)o1 | 1.2 | 16 | -4 | . | 1 | 104
Cc1ccc(CN(c2ccc(C(=O)NCC3CCCO3)cc2)S(C)(=O)=O)cc1 (stereo unspecified) | 1.1 | 5 | -6 | . | 1.1 | 92
O=C(CN1C(=O)S/C(=C/c2ccc(N3CCOCC3)cc2)C1=O)N1CCOCC1 | 1.6 | 38 | 76* | 0.73 | 0.2 | 113
O=C(N/N=C/c1cccc(F)c1)c1c(O)c2c([nH]c1=O)CCCC2 | 1.2 | 142* | 5 | -1.8 | 0.9 | 103
CCOc1ccc(N/C=C/C(=O)c2ccc(OC)cc2)c([N+](=O)[O-])c1 | 1.4 | 35 | 24 | 0.55 | 0.8 | 125
Cc1nc2ccc(-c3nc4cc(N)ccc4o3)cc2[nH]1 | 1.7 | -22 | 78* | -0.08 | 0.2 | 116
CCCCn1c(SCC(=O)N2CCCC2)nc2cc(S(N)(=O)=O)ccc21 | 1 | 9 | 4 | . | 1 | 98
